Assay results taken from ChEMBL document CHEMBL3525967, “In vitro glucuronidation of the antibacterial triclocarban and its oxidative metabolites” (Drug Metab Dispos, 2012).

Legend:
[1] = tested on: Liver; test: Drug level in B6C3F1 mouse liver microsomes treated with triclocarban incubated for 5 mins prior to UDPGA addition measured after 30 mins by LC-UV-ESI-MS/MS analysis; type: ADME; conditions: 0.5 h
Method in brief: (§1)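 Microsomes or Sf-9 Supersomes (5 µg protein in 200 µL 100 mM potassium phosphate pH 7.4) pre-treated with alamethicin on ice 15 min; substrate 10 µM final (2% DMSO), MgCl2 and saccharolactone 10 mM each; 5 min preincubation at 37 °C, then UDPGA to start. Samples taken at 5, 10, 15, 30 min (or 2, 5, 10, 15 min) into ACN with internal standard; LC-UV-ESI-MS/MS.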

[2] = Drug level in human kidney microsomes treated with triclocarban incubated for 5 mins prior to UDPGA addition measured after 30 mins by LC-UV-ESI-MS/MS analysis; type: ADME; conditions: 0.5 h; method in brief: as §1
[3] = Drug level in cynomolgus monkey liver microsomes treated with triclocarban incubated for 5 mins prior to UDPGA addition measured after 30 mins by LC-UV-ESI-MS/MS analysis; type: ADME, Macaca fascicularis; conditions: 0.5 h; method in brief: as §1
[4] = tested on: Liver microsome; test: Drug level in human liver microsomes treated with triclocarban incubated for 5 mins prior to UDPGA addition measured after 30 mins by LC-UV-ESI-MS/MS analysis; type: ADME; conditions: 0.5 h; method in brief: as §1
[5] = Drug excretion in human urine assessed as retention time treated with triclocarban by LC-UV-MS method; type: ADME
[6] = Drug level in Swiss webster mouse urine treated with triclocarban at 5 mg/kg, po by LC-MS analysis; type: ADME, organism-based; parameters: dose 5 mg/kg, route oral; conditions: in vivo
Method in brief: (§2)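 TCC given by oral gavage as 1 mg/mL in 20/80 DMSO/PEG400, at 1 mg/kg (rats) or 5 mg/kg (mice). Animals in metabolic cages (mice two per cage, rats singly), blank urine taken 24 h before dosing. Urine collected 0-24 h and 24-48 h and analysed by online-LC-MS.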

[7] = molecular target: T1, UDP-glucuronosyltransferase 1A9 (Homo sapiens, UniProt O60656); test: Activity of human UGT1A9 expressed in baculovirus infected insect sf9 cells assessed as enzyme-mediated drug metabolism treated with triclocarban incubated for 5 mins prior to UDPGA addition measured after 30 mins by LC-ESI-MS analysis; type: ADME; conditions: sf9, 0.5 h; method in brief: as §1
T1 sequence (O60656 whole entry): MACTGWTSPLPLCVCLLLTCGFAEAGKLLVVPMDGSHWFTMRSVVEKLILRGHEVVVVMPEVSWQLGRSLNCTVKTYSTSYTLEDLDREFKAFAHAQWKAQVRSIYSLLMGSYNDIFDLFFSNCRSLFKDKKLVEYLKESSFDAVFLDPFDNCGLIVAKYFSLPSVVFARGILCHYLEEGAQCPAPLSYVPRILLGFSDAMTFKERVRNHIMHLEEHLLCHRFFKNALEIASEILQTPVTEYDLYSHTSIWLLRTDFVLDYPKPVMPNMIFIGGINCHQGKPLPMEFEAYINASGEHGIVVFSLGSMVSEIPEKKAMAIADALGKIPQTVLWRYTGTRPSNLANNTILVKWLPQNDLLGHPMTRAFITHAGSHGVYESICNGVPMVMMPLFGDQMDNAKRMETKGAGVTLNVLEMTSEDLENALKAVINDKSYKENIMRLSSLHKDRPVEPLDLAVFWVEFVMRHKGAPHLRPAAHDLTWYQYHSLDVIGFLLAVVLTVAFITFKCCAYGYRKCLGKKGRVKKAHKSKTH

[8] = Drug level in Sprague-Dawley rat urine treated with triclocarban at 1 mg/kg, po by LC-MS analysis; type: ADME, organism-based; parameters: dose 1 mg/kg, route oral; conditions: in vivo; method in brief: as §2
[9] = tested on: Liver microsome; test: Drug metabolism in Sprague-Dawley rat liver microsomes assessed as retention time treated with 6-hydroxy-triclocarban by LC-UV-MS method in presence of UDPGA; type: ADME
[10] = Drug metabolism in microsomes (unknown origin) assessed as retention time treated with 10 uM triclocarban by LC-UV-MS method; type: ADME, Microsome

| Structure (SMILES) | Drug metabolism [1] | Drug metabolism [2] | Drug metabolism [3] | Drug metabolism [4] | Retention_time [5] [min] | Drug metabolism [6] | Drug metabolism [7] | Drug metabolism [8] | Retention_time [9] [min] | Retention_time [10] [min] |
| --- | --- | --- | --- | --- | --- | --- | --- | --- | --- | --- |
| O=C(O)[C@H]1OC(N(C(=O)Nc2ccc(Cl)cc2)c2ccc(Cl)c(Cl)c2)[C@H](O)[C@@H](O)[C@@H]1O (stereo not given in full) | metabolite_detected | metabolite_detected | metabolite_detected | metabolite_detected | 1.97 | metabolite_detected | metabolite_detected |  |  |  |
| O=C(Nc1ccc(Cl)cc1)Nc1cc(Cl)c(Cl)cc1OC1O[C@H](C(=O)O)[C@@H](O)[C@H](O)[C@H]1O (stereo not given in full) |  |  |  |  |  | metabolite_detected |  | metabolite_detected | 2.51 |  |
| O=C(Nc1ccc(Cl)c(Cl)c1)Nc1ccc(Cl)cc1OC1O[C@H](C(=O)O)[C@@H](O)[C@H](O)[C@H]1O (stereo not given in full) |  |  |  |  |  | metabolite_detected |  | metabolite_detected |  | 2.5 |

The next lines start with the values.

| Drug metabolism [1] | Drug metabolism [2] | Drug metabolism [3] | Drug metabolism [4] | Retention_time [5] [min] | Drug metabolism [6] | Drug metabolism [7] | Drug metabolism [8] | Retention_time [9] [min] | Retention_time [10] [min] | Structure (SMILES) |
| --- | --- | --- | --- | --- | --- | --- | --- | --- | --- | --- |
| metabolite_detected | metabolite_detected | metabolite_detected | metabolite_detected | 2.07 | metabolite_detected | metabolite_detected |  |  |  | O=C(O)[C@H]1OC(N(C(=O)Nc2ccc(Cl)c(Cl)c2)c2ccc(Cl)cc2)[C@H](O)[C@@H](O)[C@@H]1O (stereo not given in full) |
|  |  |  |  |  |  |  |  |  | 3.46 | O=C(Nc1ccc(Cl)c(Cl)c1)Nc1ccc(Cl)cc1OS(=O)(=O)O |
|  |  |  |  |  | metabolite_detected |  | metabolite_detected | 2.26 |  | O=C(Nc1ccc(Cl)c(Cl)c1)Nc1ccc(Cl)c(OC2O[C@H](C(=O)O)[C@@H](O)[C@H](O)[C@H]2O)c1 (stereo not given in full) |
|  |  |  |  |  |  |  |  |  | 4.36 | O=C(Nc1ccc(Cl)cc1)Nc1ccc(Cl)cc1 |
